Assay [1] is described as follows: Displacement of [3H]-DTG from sigma 2 receptor in rat liver membranes after 120 mins by scintillation counting analysis. Type of assay: cell membranes, Membrane. An outline of the steps: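 Rat liver homogenate (150 μg) incubated 120 min at room temperature with 3 nM [3H]-DTG in 50 mM Tris-HCl pH 8.0. Excess unlabeled (+)-pentazocine masked S1R, and high unlabeled DTG defined nonspecific binding. Compound at 10^-10 to 10^-5 M final, in duplicate. Filtered through PEI-presoaked filtermats and counted by scintillation. IC50 from nonlinear regression, converted to Ki by Cheng-Prusoff; mean ± SEM of three experiments.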
(Displacement assays read how much labelled ligand stays bound in the presence of the test substance.)

In assay [2] the target is Sigma non-opioid intracellular receptor 1 (Cavia porcellus, UniProt Q60492). Put plainly: Displacement of [3H]-(+)-pentazocine from sigma 1 receptor in guinea pig cerebral cortex membranes after 120 mins by scintillation counting analysis. The arrangement: species or system Membrane.
Sequence of Sigma non-opioid intracellular receptor 1 (Q60492 whole entry): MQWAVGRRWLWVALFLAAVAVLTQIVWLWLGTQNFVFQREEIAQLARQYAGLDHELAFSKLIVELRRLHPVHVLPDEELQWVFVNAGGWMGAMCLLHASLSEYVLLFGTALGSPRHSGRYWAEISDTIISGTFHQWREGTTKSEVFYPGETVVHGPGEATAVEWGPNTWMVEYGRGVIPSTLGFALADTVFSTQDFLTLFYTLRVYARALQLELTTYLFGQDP
Assay [3] can be described thus: Selectivity ratio of Ki for sigma 2 receptor in rat liver membranes to Ki for sigma 1 receptor in guinea pig cerebral cortex membranes. Format: cell membranes. An outline of the steps: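 Ratio computed as Ki at S2R (rat liver, [3H]-DTG with S1R masked by (+)-pentazocine) divided by Ki at S1R (guinea pig cortex, [3H](+)-pentazocine). Both Ki values come from Cheng-Prusoff conversion of IC50s from 120 min displacement assays, each the mean of three experiments.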

The structures appear in SMILES notation.

What is called Ki is a dissociation constant, usually derived from enzyme kinetics or from competition with a known ligand. High values mean weaker binding, low ones tighter binding. With `COc1cccc(C(C)CCN2CCCCC2)c1` (racemic), the Ki in assay [1] turned out to be 35 nM; in assay [2] it was 36 nM. Moreover, in assay [3], the Ratio Ki was 0.97.

Take `CC(CCN1CCC(Cc2ccccc2)CC1)c1ccccc1` (racemic): the Ki in assay [1] is 6.5 nM. The Ratio Ki in assay [3] came to 3.1.

In the case of `CC(CCN1CCC(Cc2ccccc2)CC1)c1ccc2ccccc2c1` (racemic), the figures for the Ki in assay [1] and in assay [2] were 144 nM and 19 nM, respectively. In addition, in assay [3], the Ratio Ki turned out to be 7.6.

As for `CC(CCN1CCOCC1)c1ccccc1` (racemic), the Ki amounted to 71 nM in assay [1] and 85 nM in assay [2]. In assay [3], the Ratio Ki is 1.2.

For the molecule `CC(CCN1CCCCC1)c1ccc2ccccc2c1` (racemic), the Ki in assay [1] amounted to 50 nM; in assay [2] it was 1.5 nM. The Ratio Ki in assay [3] is 33.3.

Take `COc1cccc(C(C)CCN2CCC(Cc3ccccc3)CC2)c1` (racemic): the values for the Ki in assay [1] and in assay [2] were 14 nM and 2.9 nM, respectively. For the same molecule, the Ratio Ki in assay [3] amounted to 4.83.

Turning to `COc1ccc(C(C)CCN2CCC(Cc3ccccc3)CC2)cc1` (racemic), the Ki was found to be 18 nM in assay [1] and 3.5 nM in assay [2]. For the same molecule, the Ratio Ki in assay [3] is 5.14.

As for `CC(CCN(C)C)c1ccccc1` (racemic), the figures for the Ki in assay [1] and in assay [2] were over 1000 nM and 427 nM, respectively.

For `COc1cccc(C(C)CCN2CCOCC2)c1` (racemic), the Ki in assay [1] stood at 92 nM; in assay [2] it was 137 nM. Also, the Ratio Ki in assay [3] stood at 0.67.

For the molecule `COc1ccc(C(C)CCN2CCOCC2)cc1` (racemic), the Ki worked out at 68 nM in assay [1] and 76 nM in assay [2]. For the same molecule, in assay [3], the Ratio Ki is 0.89.

Consider `COc1ccc(C(C)CCN2CCCCC2)cc1` (racemic), for which the Ki in assay [1] came out at 58 nM; in assay [2] it was 20 nM. The Ratio Ki in assay [3] was determined as 2.9.

With `CC(CCN(C)C)c1ccc2ccccc2c1` (racemic), the affinity in assay [1], expressed as Ki, was 43.8 nM. Also, the Ratio Ki in assay [3] turned out to be 22.

Turning to `CC(CCN1CCCCC1)c1ccccc1` (racemic), the Ki in assay [1] was found to be 56 nM; in assay [2], 46 nM. Further, in assay [3], the Ratio Ki was 1.22.

On to `COc1ccc(C(C)CCN(C)C)cc1` (racemic), for which the Ki in assay [1] worked out at 255 nM; in assay [2], 116 nM. Besides, the Ratio Ki in assay [3] is 2.2.

With `COc1cccc(C(C)CCN(C)C)c1` (stereo not given), the Ki is 864 nM in assay [1] and 239 nM in assay [2]. For the same molecule, the Ratio Ki in assay [3] was 3.62.

As for `CC(CCN1CCOCC1)c1ccc2ccccc2c1` (racemic), the figures for the Ki in assay [1] and in assay [2] were 33 nM and 5.4 nM, respectively. In addition, the Ratio Ki in assay [3] came to 6.1.

The values are drawn from ChEMBL document CHEMBL3867483, “Gaining in pan-affinity towards sigma 1 and sigma 2 receptors. SAR studies on arylalkylamines” (Bioorg Med Chem, 2017).
